Test results from ChEMBL document CHEMBL1154067, “Antiviral and cytotoxic activities of aminoarylazo compounds and aryltriazene derivatives” (Bioorg Med Chem, 2009).
Activity calls are given as the source filed them.

Tested on: not listed separately
Assay: Cytotoxicity against MDBK cells after 48 to 96 hrs by MTT assay
Format: cell-based, Bos taurus
Conditions: cattle, mdbk
Outline: (§1)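 Mock-infected cells in maintenance medium, MDBK at 6 × 10^5 and BHK at 1 × 10^6 cells/mL initial density, with or without serial compound dilutions. Run in parallel with antiviral assays. Viability by MTT after 48–96 h at 37 °C, 5% CO2. CC50 = concentration reducing viability 50%.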

Compound	CC50 [µM]
CN(C)CCCN(/N=N/c1c(F)cccc1F)c1ccccc1	45
FC(F)(F)c1cccc(N/N=N/c2ccccc2)c1	> 100
c1ccc(/N=N/c2ccc(NC[C@@H]3CCCN4CCCC[C@H]34)c3c2CCCC3)cc1	> 100
CN(C)CCCN(/N=N/c1cccc([N+](=O)[O-])c1)c1ccccc1	37
CN(C)CCCN(/N=N/c1cc(F)ccc1F)c1ccccc1	25
Fc1ccc(/N=N/c2ccc(NC[C@@H]3CCCN4CCCC[C@H]34)c3c2CCCC3)c(F)c1	11

Tested on: Yellow fever virus
Assay: Antiviral activity against Yellow fever virus infected in BHK-21 cells assessed as inhibition of virus-induced cytopathicity after 3 to 4 days by MTT assay
Format: functional, organism-based
Conditions: not given

Compound	EC50 [µM]
CN(C)CCCN(/N=N/c1c(F)cccc1F)c1ccccc1	20
FC(F)(F)c1cccc(N/N=N/c2ccccc2)c1	≥ 100
c1ccc(/N=N/c2ccc(NC[C@@H]3CCCN4CCCC[C@H]34)c3c2CCCC3)cc1	≥ 100
CN(C)CCCN(/N=N/c1cccc([N+](=O)[O-])c1)c1ccccc1	24
CN(C)CCCN(/N=N/c1cc(F)ccc1F)c1ccccc1	> 25
Fc1ccc(/N=N/c2ccc(NC[C@@H]3CCCN4CCCC[C@H]34)c3c2CCCC3)c(F)c1	> 9

Tested on: not listed separately
Assay: Cytotoxicity against hamster BHK21 cells assessed as reduction in cell viability after 48 to 96 hrs by MTT assay
Format: cell-based, Mesocricetus auratus, BHK-21
Conditions: bhk-21
Outline: as §1

Compound	CC50 [µM]
CN(C)CCCN(/N=N/c1c(F)cccc1F)c1ccccc1	52
FC(F)(F)c1cccc(N/N=N/c2ccccc2)c1	> 100
c1ccc(/N=N/c2ccc(NC[C@@H]3CCCN4CCCC[C@H]34)c3c2CCCC3)cc1	> 100
CN(C)CCCN(/N=N/c1cccc([N+](=O)[O-])c1)c1ccccc1	54
CN(C)CCCN(/N=N/c1cc(F)ccc1F)c1ccccc1	25
Fc1ccc(/N=N/c2ccc(NC[C@@H]3CCCN4CCCC[C@H]34)c3c2CCCC3)c(F)c1	9

Tested on: Respiratory syncytial virus
Assay: Antiviral activity against Respiratory syncytial virus A2 infected in Vero-76 cells after 5 days by plaque reduction assay
Format: functional, organism-based
Conditions: human respiratory syncytial virus, A2, Vero 76, 120 h

Compound	EC50 [µM]
CN(C)CCCN(/N=N/c1c(F)cccc1F)c1ccccc1	≥ 25
FC(F)(F)c1cccc(N/N=N/c2ccccc2)c1	3
c1ccc(/N=N/c2ccc(NC[C@@H]3CCCN4CCCC[C@H]34)c3c2CCCC3)cc1	> 80
CN(C)CCCN(/N=N/c1cccc([N+](=O)[O-])c1)c1ccccc1	> 40
CN(C)CCCN(/N=N/c1cc(F)ccc1F)c1ccccc1	> 7
Fc1ccc(/N=N/c2ccc(NC[C@@H]3CCCN4CCCC[C@H]34)c3c2CCCC3)c(F)c1	> 15

Tested on: MT4
Assay: Cytotoxicity against human MT4 cells after 96 hrs by MTT assay
Format: cell-based
Conditions: mt4, 96 h
Outline: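 Exponentially growing mock-infected MT-4 seeded at 1 × 10^5 cells/mL in RPMI-1640 with 10% FCS, penicillin and streptomycin. Incubated with or without serial compound dilutions at 37 °C, 5% CO2. Viability by MTT after 96 h. CC50 = concentration reducing viability 50%.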

Compound	CC50 [µM]
CN(C)CCCN(/N=N/c1c(F)cccc1F)c1ccccc1	23
FC(F)(F)c1cccc(N/N=N/c2ccccc2)c1	> 100
c1ccc(/N=N/c2ccc(NC[C@@H]3CCCN4CCCC[C@H]34)c3c2CCCC3)cc1	100
CN(C)CCCN(/N=N/c1cccc([N+](=O)[O-])c1)c1ccccc1	14
CN(C)CCCN(/N=N/c1cc(F)ccc1F)c1ccccc1	13
Fc1ccc(/N=N/c2ccc(NC[C@@H]3CCCN4CCCC[C@H]34)c3c2CCCC3)c(F)c1	51

Tested on: Mammalian orthoreovirus 1
Assay: Antiviral activity against Reovirus-1 infected in BHK-21 cells assessed as inhibition of virus-induced cytopathicity after 3 to 4 days by MTT assay
Format: functional, organism-based
Conditions: Mammalian orthoreovirus 1, BHK-21
Outline: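 BHK-21 cells seeded at 5 × 10^4 cells/well, grown overnight to confluent monolayers at 37 °C in 5% CO2, then infected at m.o.i. 0.01 in serum-free medium. One hour later, MEM Earle's with 1% final inactivated FCS added, with or without serial compound dilutions. Viability read by MTT after 3–4 days at 37 °C. EC50 is the concentration giving 50% protection from cytopathogenicity.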

Compound	EC50 [µM]
CN(C)CCCN(/N=N/c1c(F)cccc1F)c1ccccc1	> 52
FC(F)(F)c1cccc(N/N=N/c2ccccc2)c1	> 100
c1ccc(/N=N/c2ccc(NC[C@@H]3CCCN4CCCC[C@H]34)c3c2CCCC3)cc1	> 100
CN(C)CCCN(/N=N/c1cccc([N+](=O)[O-])c1)c1ccccc1	> 54
CN(C)CCCN(/N=N/c1cc(F)ccc1F)c1ccccc1	> 25
Fc1ccc(/N=N/c2ccc(NC[C@@H]3CCCN4CCCC[C@H]34)c3c2CCCC3)c(F)c1	> 9

Tested on: Vesicular stomatitis virus
Assay: Antiviral activity against Vesicular stomatitis virus after 2 days by plaque reduction assay
Format: functional, organism-based
Conditions: not given

Compound	Activity
CN(C)CCCN(/N=N/c1c(F)cccc1F)c1ccccc1	inactive
FC(F)(F)c1cccc(N/N=N/c2ccccc2)c1	inactive
c1ccc(/N=N/c2ccc(NC[C@@H]3CCCN4CCCC[C@H]34)c3c2CCCC3)cc1	inactive
CN(C)CCCN(/N=N/c1cccc([N+](=O)[O-])c1)c1ccccc1	inactive
CN(C)CCCN(/N=N/c1cc(F)ccc1F)c1ccccc1	inactive
Fc1ccc(/N=N/c2ccc(NC[C@@H]3CCCN4CCCC[C@H]34)c3c2CCCC3)c(F)c1	inactive

Tested on: Poliovirus 1
Assay: Antiviral activity against Human poliovirus 1 strain Sabin after 2 days by plaque reduction assay
Format: functional
Conditions: not given

Compound	Activity
c1ccc(/N=N/c2ccc(NC[C@@H]3CCCN4CCCC[C@H]34)c3c2CCCC3)cc1	inactive
Fc1ccc(/N=N/c2ccc(NC[C@@H]3CCCN4CCCC[C@H]34)c3c2CCCC3)c(F)c1	inactive

Same assay, conditions: Enterovirus C, 48 h

Compound	EC50 [µM]
CN(C)CCCN(/N=N/c1c(F)cccc1F)c1ccccc1	> 25
FC(F)(F)c1cccc(N/N=N/c2ccccc2)c1	> 15
CN(C)CCCN(/N=N/c1cccc([N+](=O)[O-])c1)c1ccccc1	> 40
CN(C)CCCN(/N=N/c1cc(F)ccc1F)c1ccccc1	> 7

Tested on: Bovine viral diarrhea virus 1
Assay: Antiviral activity against Bovine viral diarrhea virus infected in MDBK cells assessed as inhibition of virus-induced cytopathicity after 3 to 4 days by MTT assay
Format: functional, organism-based
Conditions: Bovine viral diarrhea virus isolates and strains

Compound	EC50 [µM]
CN(C)CCCN(/N=N/c1c(F)cccc1F)c1ccccc1	> 45
FC(F)(F)c1cccc(N/N=N/c2ccccc2)c1	> 100
c1ccc(/N=N/c2ccc(NC[C@@H]3CCCN4CCCC[C@H]34)c3c2CCCC3)cc1	30
CN(C)CCCN(/N=N/c1cccc([N+](=O)[O-])c1)c1ccccc1	> 37
CN(C)CCCN(/N=N/c1cc(F)ccc1F)c1ccccc1	> 25
Fc1ccc(/N=N/c2ccc(NC[C@@H]3CCCN4CCCC[C@H]34)c3c2CCCC3)c(F)c1	> 11

Tested on: Human alphaherpesvirus 1
Assay: Antiviral activity against HSV1 infected in Vero-76 cells after 3 days by plaque reduction assay
Format: functional, organism-based
Conditions: Human alphaherpesvirus 1, Vero 76, 72 h

Compound	EC50 [µM]
CN(C)CCCN(/N=N/c1c(F)cccc1F)c1ccccc1	12
FC(F)(F)c1cccc(N/N=N/c2ccccc2)c1	> 15
c1ccc(/N=N/c2ccc(NC[C@@H]3CCCN4CCCC[C@H]34)c3c2CCCC3)cc1	> 80
CN(C)CCCN(/N=N/c1cccc([N+](=O)[O-])c1)c1ccccc1	30
CN(C)CCCN(/N=N/c1cc(F)ccc1F)c1ccccc1	> 7
Fc1ccc(/N=N/c2ccc(NC[C@@H]3CCCN4CCCC[C@H]34)c3c2CCCC3)c(F)c1	> 15

Tested on: Vero
Assay: Cytotoxicity against african green monkey Vero 76 cells by crystal violet staining
Format: cell-based
Conditions: chlorocebus sabaeus, vero
Outline: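 Mock-infected Vero 76 seeded at 4 × 10^5 cells/mL, run in parallel with plaque assays, with or without serial compound dilutions. Cell number of monolayers determined by crystal violet staining. CC50 = concentration reducing viable cell number 50%.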

Compound	CC50 [µM]
CN(C)CCCN(/N=N/c1c(F)cccc1F)c1ccccc1	25
FC(F)(F)c1cccc(N/N=N/c2ccccc2)c1	15
c1ccc(/N=N/c2ccc(NC[C@@H]3CCCN4CCCC[C@H]34)c3c2CCCC3)cc1	80
CN(C)CCCN(/N=N/c1cccc([N+](=O)[O-])c1)c1ccccc1	40
CN(C)CCCN(/N=N/c1cc(F)ccc1F)c1ccccc1	7
Fc1ccc(/N=N/c2ccc(NC[C@@H]3CCCN4CCCC[C@H]34)c3c2CCCC3)c(F)c1	15

Tested on: Vaccinia virus
Assay: Antiviral activity against Vaccinia virus after 3 days by plaque reduction assay
Format: functional, organism-based
Conditions: Orthopoxvirus vaccinia

Compound	Activity
CN(C)CCCN(/N=N/c1c(F)cccc1F)c1ccccc1	inactive
FC(F)(F)c1cccc(N/N=N/c2ccccc2)c1	inactive
c1ccc(/N=N/c2ccc(NC[C@@H]3CCCN4CCCC[C@H]34)c3c2CCCC3)cc1	inactive
CN(C)CCCN(/N=N/c1cccc([N+](=O)[O-])c1)c1ccccc1	inactive
CN(C)CCCN(/N=N/c1cc(F)ccc1F)c1ccccc1	inactive
Fc1ccc(/N=N/c2ccc(NC[C@@H]3CCCN4CCCC[C@H]34)c3c2CCCC3)c(F)c1	inactive

Tested on: Human immunodeficiency virus 1
Assay: Antiviral activity against HIV1 infected in human MT4 cells assessed as inhibition of virus-induced cytopathicity after 4 days by MTT assay
Format: functional, organism-based
Conditions: not given

Compound	inhibition
CN(C)CCCN(/N=N/c1c(F)cccc1F)c1ccccc1	inactive
FC(F)(F)c1cccc(N/N=N/c2ccccc2)c1	inactive
c1ccc(/N=N/c2ccc(NC[C@@H]3CCCN4CCCC[C@H]34)c3c2CCCC3)cc1	inactive
CN(C)CCCN(/N=N/c1cccc([N+](=O)[O-])c1)c1ccccc1	inactive
CN(C)CCCN(/N=N/c1cc(F)ccc1F)c1ccccc1	inactive
Fc1ccc(/N=N/c2ccc(NC[C@@H]3CCCN4CCCC[C@H]34)c3c2CCCC3)c(F)c1	inactive

Tested on: Coxsackievirus B2
Assay: Antiviral activity against Coxsackie virus type B2 virus infected in african green monkey Vero-76 cells after 3 days by plaque reduction assay
Format: functional, organism-based
Conditions: Enterovirus B, Vero 76, 72 h
Outline: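 Vero 76 cells seeded at 2 × 10^5 cells/well, grown overnight to confluence at 37 °C in 5% CO2, then infected at 50–100 PFU/well. Unadsorbed virus removed. Overlay of DMEM with 1% inactivated FCS and 0.75% methylcellulose, with or without serial compound dilutions. After 3 days at 37 °C, fixed and stained with crystal violet in PBS/50% ethanol; plaques counted. EC50 is the concentration reducing plaque number by 50%.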

Compound	EC50 [µM]
CN(C)CCCN(/N=N/c1c(F)cccc1F)c1ccccc1	9
FC(F)(F)c1cccc(N/N=N/c2ccccc2)c1	8
c1ccc(/N=N/c2ccc(NC[C@@H]3CCCN4CCCC[C@H]34)c3c2CCCC3)cc1	> 80
CN(C)CCCN(/N=N/c1cccc([N+](=O)[O-])c1)c1ccccc1	> 40
CN(C)CCCN(/N=N/c1cc(F)ccc1F)c1ccccc1	> 7
Fc1ccc(/N=N/c2ccc(NC[C@@H]3CCCN4CCCC[C@H]34)c3c2CCCC3)c(F)c1	> 15
